We go through 3 compounds from article PMC3014451 (Bioorganic & medicinal chemistry, 2010).

In general, solubility refers to how much of the substance goes into solution per volume. A higher solubility goes with much dissolved substance. What is called CLint scaled is the rate of metabolic loss divided by the concentration. Low values mean greater metabolic stability, high ones faster metabolism.

Each structure is given as a SMILES string. In brackets after ≈: the same amount, converted by molar mass.

One data set relates to ALS. To be noted: ALS patients; ref v; cited from earlier work.
The nature of data set [1]: Aqueous solubility screen in PBS. In kind it is physicochemical. To be noted: PBS with 1% DMSO.
Another data set in a line: Mouse plasma stability. The data set is classed as in vitro ADME. In a few lines: (§1)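 Samples were taken at 15 s, 10, 20, 40 and 60 min and precipitated with acetonitrile containing haloperidol as internal standard, then analysed by LC-MS/MS for analyte/internal standard peak-area ratio. The plasma ratio was divided by the PBS ratio at the same time point.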
Another data set is described as follows: PBS stability. In kind it is physicochemical. To be noted: 5 μM, 37 °C. The gist of the method: as §1
Data set [2] is described as follows: Microsomal stability. The data set is classed as in vitro ADME. To be noted: human, liver microsomes, pH 7.4, CL’int, 37 °C, with NADPH. The gist of the method:
(§2)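 Test compound at 5 μM, in duplicate, with liver microsomes (0.275 mg/mL protein) in 100 mM potassium phosphate, 3 mM MgCl2, 2 mM NADPH, pH 7.4, at 37 °C; a parallel control omits NADPH. Aliquots at 15 sec to 60 min quenched in acidified acetonitrile. Parent quantified by LC-MS/MS against haloperidol internal standard. k from 1/Y-weighted exponential fit; T1/2 = ln2/k.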

Data set [3] in a line: Microsomal stability. In kind it is in vitro ADME. To be noted: mouse, liver microsomes. The gist of the method:
as §2
For orientation: Liver microsomes are a subcellular fraction often used to study metabolism.

The subject of data set [4] is mutant G93A SOD1 aggregation in PC12 cells. Description: Mutant SOD1-induced cytotoxicity protection assay. The data set is classed as cell-based. To be noted: maximum cell viability in cytotoxicity protection assay.

As for `Nc1nc2ccc(OC(F)(F)F)cc2s1` [Riluzole], the “prolongation of patient life” value in the data set with ALS is “two to three”.

`Cc1cc(SCc2cc(=O)[nH][nH]2)c(Cl)cc1Cl` [compound 1, 5-((2,4-Dichloro-5-methylphenylthio)methyl)-1H-pyrazol-3(2H)-one] displayed a solubility at 1 h in data set [1] of 16.4 µg/mL (≈ 56.7 µM). Besides, the “Recovery Plasma vs. PBS” value in “Mouse plasma stability” is 91%. In addition, the “PBS Amount Remaining at 60 min” value in “PBS stability” is 100%. Moreover, the CLint scaled at 5 μM turned out to be 58.5 mL/min/kg in “Microsomal stability [2]”; 61.2 mL/min/kg in the data set “Microsomal stability [3]” (pH 7.4, CL’int No NADPH, without NADPH); 292 mL/min/kg in the data set “Microsomal stability [3]” (pH 7.4, CL’int, 5 μM, 37 °C, with NADPH).

With `C[C@@H]1C[C@H]2O[C@@H]2/C=C\C=C\C(=O)Cc2c(Cl)c(O)cc(O)c2C(=O)O1` [radicicol], in data set [4], the “efficacy (cell viability)” value stood at 85%.
